Columns and labels:
[1] = target: T1, Inosine-5'-monophosphate dehydrogenase (Cryptosporidium parvum, UniProt Q8T6T2); test: Inhibition of Cryptosporidium parvum IMPDH assessed as reduction in NADH production
T1 sequence (Q8T6T2 whole entry): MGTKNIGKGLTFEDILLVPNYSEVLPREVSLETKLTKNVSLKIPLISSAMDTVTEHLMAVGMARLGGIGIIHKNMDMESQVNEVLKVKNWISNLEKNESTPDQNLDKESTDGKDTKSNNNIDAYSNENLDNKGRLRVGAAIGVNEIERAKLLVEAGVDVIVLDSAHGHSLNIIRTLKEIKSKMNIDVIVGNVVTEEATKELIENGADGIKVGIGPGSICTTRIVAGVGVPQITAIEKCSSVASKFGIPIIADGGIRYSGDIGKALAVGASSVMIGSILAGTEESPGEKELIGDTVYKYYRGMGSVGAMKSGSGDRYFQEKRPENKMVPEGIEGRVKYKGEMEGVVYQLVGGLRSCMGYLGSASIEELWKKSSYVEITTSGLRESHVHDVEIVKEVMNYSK
Summary of the method: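 Purified expressed CpIMPDH enzyme; activity followed by NADH production. IC50 taken as the average of three independent experiments unless otherwise noted.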

[2] = target: Inosine-5'-monophosphate dehydrogenase 2 (Homo sapiens) (UniProt P12268); test: Inhibition of human IMPDH2 assessed as reduction in NADH production at 5 uM
Chain of Inosine-5'-monophosphate dehydrogenase 2 (Homo sapiens) (P12268 2-514 limits assumed): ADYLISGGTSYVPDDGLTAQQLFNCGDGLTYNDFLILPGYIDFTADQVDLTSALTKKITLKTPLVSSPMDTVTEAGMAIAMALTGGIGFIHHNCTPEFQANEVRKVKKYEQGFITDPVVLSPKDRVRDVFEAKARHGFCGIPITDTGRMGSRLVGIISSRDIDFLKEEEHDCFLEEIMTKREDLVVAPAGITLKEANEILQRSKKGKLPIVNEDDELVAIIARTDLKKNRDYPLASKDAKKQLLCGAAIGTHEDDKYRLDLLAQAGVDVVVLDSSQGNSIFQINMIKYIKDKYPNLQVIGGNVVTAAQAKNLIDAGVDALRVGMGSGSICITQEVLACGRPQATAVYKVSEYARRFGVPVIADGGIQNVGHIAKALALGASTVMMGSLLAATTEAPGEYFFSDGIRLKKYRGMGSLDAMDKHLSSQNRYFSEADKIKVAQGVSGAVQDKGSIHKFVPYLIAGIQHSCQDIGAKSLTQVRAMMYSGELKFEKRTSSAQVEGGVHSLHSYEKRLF

Compound	IC50 [1]	inhibition [2]
COc1cc(NC(=O)Cn2ncc3c(=O)oc4cc(C)ccc4c32)ccc1Cl	2000 nM	
COc1cccc(NC(=O)Cn2ncc3c(=O)oc4ccccc4c32)c1	1500 nM	
O=C(Cn1ncc2c(=O)oc3ccccc3c21)Nc1ccc2[nH]cnc2c1	2500 nM	
O=C(Cn1ncc2c(=O)oc3ccccc3c21)Nc1ccc2c(c1)OCCO2	190 nM	< 20%
COc1cc(NC(=O)Cn2ncc3c(=O)oc4ccccc4c32)ccc1Cl	20 nM	< 20%
O=C(Cn1ncc2c(=O)oc3ccccc3c21)Nc1ccc(Cl)cc1Cl	> 5000 nM	
O=C(Cn1ncc2c(=O)oc3ccccc3c21)Nc1ccc(F)cc1	460 nM	< 20%
O=C(Cn1ncc2c(=O)oc3ccccc3c21)Nc1ccc2cc[nH]c2c1	120 nM	< 20%
COc1cc(NC(=O)Cn2ncc3c2-c2ccccc2OC3)ccc1Cl	70 nM	< 20%
O=C(Cn1ncc2c(=O)oc3ccccc3c21)Nc1ccc(Cl)c(Cl)c1	44 nM	< 20%
COc1ccc(NC(=O)Cn2ncc3c(=O)oc4ccccc4c32)cc1OC	2500 nM	
O=C(Cn1ncc2c(=O)oc3ccccc3c21)Nc1ccc2ncccc2c1	80 nM	< 20%
O=C(Cn1ncc2c(=O)oc3ccccc3c21)Nc1cccc(Cl)c1	> 5000 nM	
O=C(Cn1ncc2c(=O)oc3ccccc3c21)Nc1ccc2[nH]ccc2c1	> 5000 nM	
COc1cc(NC(=O)Cn2ncc3c2-c2ccccc2CC3)ccc1Cl	100 nM	< 20%
O=C(Cn1ncc2c(=O)oc3ccccc3c21)Nc1ccc(C(F)(F)F)cc1	580 nM	< 20%
COc1cc(N(C)C(=O)Cn2ncc3c(=O)oc4ccccc4c32)ccc1Cl	> 5000 nM	
COc1cc(NC(=O)C(C)n2ncc3c(=O)oc4ccccc4c32)ccc1Cl (stereo unspecified)	63 nM	< 20%
O=C(Cn1ncc2c(=O)oc3ccccc3c21)Nc1ccc2ccccc2c1	67 nM	< 20%
O=C(Cn1ncc2c(=O)oc3ccccc3c21)Nc1ccccc1Cl	> 5000 nM	

Reference: ChEMBL document CHEMBL3351328
